According to ChEMBL document CHEMBL1156051, “Synthesis and evaluation of lysophosphatidylserine analogues as inducers of mast cell degranulation. Potent activities of lysophosphatidylthreonine and its 2-deoxy derivative” (J Med Chem, 2009):
Activity calls are given as the source filed them. No cut-off for these calls is given here.

Columns and labels:
Mast cell [1] = experiment: Induction of Wistar rat peritoneal mast cell degradation assessed as concanavalin A-induced histamine release after 15 mins fluorometric assay; assay type: functional, cell-based; conditions: 0.25 h
How it was run: (§1)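 Peritoneal mast cells at 5 × 10^4/mL in HEPES-buffered Tyrode stimulated with analogue plus 100 μg/mL concanavalin A for 15 min at 37 C. Supernatant histamine measured fluorometrically and expressed as percent of total cell histamine. Means ± SE of three independent experiments.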

Mast cell [2] = experiment: Induction of C57BL/6 mouse peritoneal mast cell degradation assessed as concanavalin A-induced histamine release after 15 mins fluorometric assay; assay type: functional, cell-based; conditions: C57BL/6, Mast cell, 0.25 h
How it was run: (§2)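 Peritoneal mast cells at 5 × 10^4/mL in HEPES-buffered Tyrode stimulated with analogue plus 10 μg/mL concanavalin A for 15 min at 37 C. Supernatant histamine measured fluorometrically and expressed as percent of total cell histamine. Means ± SE of three independent experiments.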

Mast cell [3] = experiment: Induction of C57BL/6 mouse peritoneal mast cell degradation assessed as concanavalin A-induced histamine release at 0.01 to 10 uM after 15 mins fluorometric assay; assay type: functional, cell-based; how it was run: as §2
Mast cell [4] = experiment: Induction of Wistar rat peritoneal mast cell degradation assessed as concanavalin A-induced histamine release at 0.01 to 10 uM after 15 mins fluorometric assay; assay type: functional, cell-based; how it was run: as §1
Rattus norvegicus = experiment: Effect on hypothermic effect in iv dosed Wistar rat assessed as reduction in rectal temperature measured every 5 to 10 mins for 60 mins; assay type: functional, organism-based
How it was run: (§3)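 Analogue suspended in PBS with 0.1% BSA and given intravenously; rectal temperature read with a rectal probe every 5 or 10 min for 60 min. Means ± SE of three independent experiments.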

Mus musculus [5] = experiment: Effect on hypothermic effect in iv dosed C57BL/6 mouse assessed as reduction in rectal temperature measured every 5 to 10 mins for 60 mins; assay type: functional, organism-based; how it was run: as §3
[6] = Cytotoxicity against concanavalin A-stimulated Wistar rat peritoneal mast cells assessed as LDH release at 50 uM; assay type: cell-based
Mus musculus [7] = experiment: Increase in plasma histamine level in iv dosed C57BL/6 mouse after 2 mins by EIA; assay type: functional, organism-based
How it was run: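 Mice injected i.v. with analogue in PBS with 0.1% BSA; blood taken 2 min after injection and plasma histamine measured by enzyme immunoassay. Means ± SE of three independent experiments.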

Mus musculus [8] = experiment: Effect on hypothermic effect in mast cell-deficient WBB6F1 mouse assessed as reduction in rectal temperature at 10 ug, iv measured every 5 to 10 mins for 60 mins; assay type: functional, organism-based
How it was run: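 W/Wv mast cell-deficient mice, with C57BL/6 as comparison, were given 10 μg iv in PBS containing 0.1% BSA. Rectal temperature was monitored every 5 or 10 min for 60 min. Three independent experiments.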

SMILES	EC50 (Mast cell [1]) [nM]	Activity (Mast cell [3])	Activity (Mast cell [4])	other results
CCCCCCCCCCCCCCCCCC(=O)OCCCOP(=O)(O)OC[C@H](N)C(=O)O	500	–	–	EC50 (Mast cell [2]): 40 nM
CCCCCCCCCCCCCCCC(=O)OCCCOP(=O)(O)O[C@H](C)[C@@H](N)C(=O)O	> 10000	–	–	Activity (Rattus norvegicus): inactive; Activity (Mus musculus [5]): inactive
CCCCCCCCCCCCCCCCCC(=O)OC[C@@H](O)COP(=O)(O)O[C@H]1CN[C@@H](C(=O)O)C1	> 10000	inactive	inactive	–
CCCCCCCCCCCCCCCCCC(=O)OC[C@@H](O)COP(=O)(O)OC[C@H](NC)C(=O)O	> 10000	inactive	inactive	–
CCCCCCCCCCCCCCCCCC(=O)OC[C@@H](O)COP(=O)(O)OC[C@H](N)C(=O)OC	> 10000	inactive	inactive	–
CCCCCCCCCCCC(=O)OC[C@@H](O)COP(=O)([O-])OCC[N+](C)(C)C [LYSOPHOSPHATIDYLCHOLINE]	–	–	–	Activity [6]: Toxic
CCCCCCCCCCCCCCCCCC(=O)OC[C@@H](O)COP(=O)(O)O[C@@H](C)[C@H](N)C(=O)O	2000	–	–	Activity (Rattus norvegicus): inactive; Activity (Mus musculus [5]): inactive; EC50 (Mast cell [2]): 200 nM
CCCCCCCCCCCCCCCCCC(=O)OCCCOP(=O)(O)O[C@H](C)[C@H](N)C(=O)O	100	Active	Active	Activity (Mus musculus [5]): Active; Activity (Mus musculus [7]): Active; EC50 (Mast cell [2]): 7 nM; Activity (Mus musculus [8]): inactive

Second part, led by results:

EC50 (Mast cell [1]) [nM]	SMILES	Activity (Mast cell [3])	Activity (Mast cell [4])	other results
> 10000	CCCCCCCCCCCCCCCCCC(=O)OCCOP(=O)(O)OC[C@H](N)C(=O)O	inactive	inactive	–
60	CCCCCCCCCCCCCCCC(=O)OCCCOP(=O)(O)O[C@H](C)[C@H](N)C(=O)O	Active	Active	–
> 10000	CCCCCCCCCCCCCCCCCC(=O)OC[C@@H](O)COP(=O)(O)O[C@@H]1CN[C@@H](C(=O)O)C1	inactive	inactive	–
> 10000	CCCCCCCCCCCCCCCCCC(=O)O[C@H](C)COP(=O)(O)OC[C@H](N)C(=O)O	–	–	–
